These results are taken from ChEMBL document CHEMBL1687922, “Dipeptidyl peptidase IV dependent water-soluble prodrugs of highly lipophilic bicyclic nucleoside analogues” (J Med Chem, 2011).

The term CC50 denotes the concentration that lowers cell viability or growth by half. The EC50 is the concentration that produces a half-maximal response. Broadly, the solubility is how much of the substance goes into solution per volume.

Data set [1] is described as follows: Stability of the compound assessed as conversion of prodrug to 3-[(2R,4S, 5R)-4-hydroxy-5-(hydroxymethyl)oxolan-2-yl]-6-(4-pentylphenyl)furo[2, 3-d]pyrimidin-2-one in presence of Dipeptidyl-peptidase 4, 20 % human serum and 2.5 uM DPPIV inhibitor vildagliptin. The class given is physicochemical. The method in brief: (§1)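 Prodrug conversion by purified DPPIV/CD26 or by human, bovine or murine serum (20% in PBS) was run with varying concentrations of vildagliptin. Prodrug, intermediate and parent were quantified by HPLC.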

Data set [2] in a line: Stability of the compound assessed as conversion of prodrug to 3-[(2R,4S, 5R)-4-hydroxy-5-(hydroxymethyl)oxolan-2-yl]-6-(4-pentylphenyl)furo[2, 3-d]pyrimidin-2-one in presence of Dipeptidyl-peptidase 4, 20 % bovine serum and 2.5 uM DPPIV inhibitor vildagliptin. The class given is physicochemical. As to conditions: cattle; call rule not given here. In a few lines: as §1
Data set [3] is described as follows: Cytotoxicity against HEL cells assessed as inhibition of cell proliferation. In kind it is cell-based. As to conditions: human.
Data set [4] can be described thus: Stability of the compound assessed as conversion of prodrug to 3-[(2R,4S, 5R)-4-hydroxy-5-(hydroxymethyl)oxolan-2-yl]-6-(4-pentylphenyl)furo[2, 3-d]pyrimidin-2-one in presence of Dipeptidyl-peptidase 4, 20 % murine serum and 2.5 uM DPPIV inhibitor vildagliptin. In kind it is physicochemical. The note with it: mouse. In a few lines: as §1
The nature of data set [5]: Cytotoxicity against HEL cells assessed as alteration of cell morphology. The class given is cell-based. As to conditions: human. In a few lines:
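Uninfected HEL fibroblasts were exposed to the test compounds. MCC is the minimal concentration giving microscopically detectable alteration of cell morphology.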

A short description of data set [6]: Chemical stability of the compound in PBS buffer at pH 7.4 assessed as compound remaining after 24 hrs by HPLC. The class given is physicochemical. As to conditions: read-out: Stability. In a few lines:
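Prodrug was held in PBS pH 7.4 at room temperature for 24 h. Percent intact prodrug was determined by HPLC.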

For a further data set, the system named is Mus musculus. The data set is described as follows: Bioavailability in mouse assessed as fold increase in 3-[(2R,4S, 5R)-4-hydroxy-5-(hydroxymethyl)oxolan-2-yl]-6-(4-pentylphenyl)furo[2, 3-d]pyrimidin-2-one level within 0 to 180 mins administered by oral gavage. The class given is ADME, organism-based. As to conditions: in vivo. In a few lines:
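Female mice received equimolar single oral gavage doses (parent […]) in 0.5% carboxymethylcellulose. Three mice per time point were sacrificed at 15, 30, 45, 60, 90, 120 and 180 min. Plasma was analysed for parent compound by HPLC with fluorescence detection, using relative peak areas. Fold increase in parent plasma levels over 0-180 min was calculated relative to the parent compound.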

The subject of data set [7] is Human alphaherpesvirus 3. The data set is described as follows: Antiviral activity against Varicella zoster virus YS infected in HEL cells assessed as reduction in virus induced cytopathicity. In kind it is functional, organism-based. As to conditions: Human alphaherpesvirus 3, YS. In a few lines:
(§2)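 Confluent HEL fibroblast monolayers were infected with 20 PFU of VZV (Oka or YS strain). After 1-2 h adsorption, residual virus was removed and varying compound concentrations were added. Plaque formation was scored when untreated infected controls reached completion.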
(In general: Cytopathic effects are the visible damage that an infection or toxin causes in cultured cells.)

Data set [8] can be described thus: Aqueous solubility of the compound at 25 DegC after 24 hrs. In kind it is physicochemical. As to conditions: water. The method in brief:
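Thermodynamic water solubility was measured at 25 °C after 24 h, typically as the mean of two measurements (variation <20%).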

Data set [9] can be described thus: Stability of the compound assessed as conversion of prodrug to 3-[(2R,4S, 5R)-4-hydroxy-5-(hydroxymethyl)oxolan-2-yl]-6-(4-pentylphenyl)furo[2, 3-d]pyrimidin-2-one in presence of Dipeptidyl-peptidase 4 and 2.5 uM DPPIV inhibitor vildagliptin. In kind it is physicochemical. In a few lines:
as §1

The test system of a further data set is Caco-2. The data set is described as follows: Stability in human CaCo-2 cells assessed as appearance of 3-[(2R,4S, 5R)-4-hydroxy-5-(hydroxymethyl)oxolan-2-yl]-6-(4-pentylphenyl)furo[2, 3-d]pyrimidin-2-one at the apical side of the cell. In kind it is ADME, cell-based. As to conditions: in the assay text read “basolateral side” for “apical side”. In a few lines:
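CaCo-2 cells were seeded at 1.5 × 10⁵ cells/well in upper cups of dual-chamber 24-well trays in DMEM with 10% FBS and grown to confluence (~3 days). Upper medium was replaced with DMEM containing compound at 100 μM; bottom medium was replaced with PBS. Upper and bottom cups were sampled at 0-7 and 24 h into cold methanol and analysed by HPLC.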

Data set [10] concerns Human alphaherpesvirus 3. In words: Antiviral activity against Varicella zoster virus OKA infected in HEL cells assessed as reduction in virus induced cytopathicity. The class given is functional, organism-based. The note with it: Human alphaherpesvirus 3, OKA. The method in brief: as §2
Data set [11] is described as follows: Stability of the compound assessed as conversion of prodrug to 3-[(2R,4S, 5R)-4-hydroxy-5-(hydroxymethyl)oxolan-2-yl]-6-(4-pentylphenyl)furo[2, 3-d]pyrimidin-2-one in presence of Dipeptidyl-peptidase 4 and 20 % bovine serum. As to conditions: cattle. In kind it is physicochemical. In a few lines:
(§3)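 Prodrug at 50 μM in PBS (0.1% DMSO) at 37 °C; reaction started with purified CD26 (1.5 mU) or 20% human or bovine serum in PBS. Aliquots taken at time points were quenched in cold methanol on ice, centrifuged, and the supernatant analysed by reverse-phase RP-8 HPLC (NaH2PO4/heptanesulfonic acid pH 3.2 versus acetonitrile gradient) for prodrug, intermediates and parent.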

A short description of data set [12]: Aqueous solubility of the compound at 25 DegC after 4 hrs. In kind it is physicochemical. As to conditions: water.
Data set [13] in a line: Stability of the compound assessed as conversion of prodrug to 3-[(2R,4S, 5R)-4-hydroxy-5-(hydroxymethyl)oxolan-2-yl]-6-(4-pentylphenyl)furo[2, 3-d]pyrimidin-2-one in presence of Dipeptidyl-peptidase 4 and 20 % human serum. In kind it is physicochemical. The method in brief:
as §3

Data set [14] can be described thus: Stability of the compound assessed as conversion of prodrug to 3-[(2R,4S, 5R)-4-hydroxy-5-(hydroxymethyl)oxolan-2-yl]-6-(4-pentylphenyl)furo[2, 3-d]pyrimidin-2-one in presence of Dipeptidyl-peptidase 4. In kind it is physicochemical. In a few lines: as §3

Molecules are shown by their SMILES. Converted amounts (≈) assume the structure as drawn.

For the molecule `CCCCCc1ccc(-c2cc3cn([C@H]4C[C@H](O)[C@@H](COC(=O)[C@@H](NC(=O)[C@@H]5CCCN5C(=O)[C@@H](N)C(C)C)C(C)C)O4)c(=O)nc3o2)cc1`, the Activity entry is “Not Active” in data set [1]; “Not Active” in data set [2]; “Not Active” in data set [4]; “Not Active” in data set [9]; “Active” in the data set on Caco-2. For the same molecule, the CC50 in data set [3] was over 100000 nM. In addition, the MCC in [5] was over 2 µM. Moreover, the remaining at 24 h in [6] was over 95%. Also, the “fold change (FC)” value in the data set on Mus musculus was 13. Further, the EC50 with Human alphaherpesvirus 3 [7] was found to be 154 nM; in the data set on Human alphaherpesvirus 3 [10], 89 nM. Besides, in data set [8], the solubility at 24 h was 1.2 mg/mL (≈ 1.73 mM).
Turning to `CCCCCc1ccc(-c2cc3cn([C@H]4C[C@H](OC(=O)[C@@H](NC(=O)[C@@H]5CCCN5C(=O)[C@@H](N)C(C)C)C(C)C)[C@@H](COC(=O)[C@@H](NC(=O)[C@@H]5CCCN5C(=O)[C@@H](N)C(C)C)C(C)C)O4)c(=O)nc3o2)cc1`, in data set [3], the CC50 is 50000 nM. The MCC in data set [5] was over 5 µM. In addition, the remaining at 24 h in data set [6] is over 95%. Further, the “fold change (FC)” value in the data set with Mus musculus is reported as 12. Besides, the EC50 came to 260 nM with Human alphaherpesvirus 3 [7] and 127 nM in the data set on Human alphaherpesvirus 3 [10]. This molecule also gave a solubility at 24 h in [8] of 77 mg/mL (≈ 77.8 mM).
In the case of `CCCCCc1ccc(-c2cc3cn([C@H]4C[C@H](OC(=O)[C@@H](NC(=O)[C@@H]5CCCN5C(=O)[C@@H](N)C(C)C)C(C)C)[C@@H](CO)O4)c(=O)nc3o2)cc1`, in data set [3], the CC50 came to 17000 nM. Further, the MCC in data set [5] amounted to 60 µM. In addition, the remaining at 24 h in data set [6] was over 95%. The “fold change (FC)” value in the data set on Mus musculus came to 7. Further, the EC50 is 16 nM in the data set with Human alphaherpesvirus 3 [7] and 18 nM in the data set with Human alphaherpesvirus 3 [10]. The molecule also registered a solubility at 24 h in data set [8] of 5.2 mg/mL (≈ 7.49 mM).
As for `CCCCCc1ccc(-c2cc3cn([C@H]4C[C@H](O)[C@@H](COC(=O)[C@H](CC(C)C)NC(=O)[C@@H]5CCCN5C(=O)[C@@H](N)C(C)C)O4)c(=O)nc3o2)cc1`, in data set [3], the CC50 turned out to be 31000 nM. Also, the MCC in data set [5] was over 0.5 µM. The outcome in data set [11] and in data set [13] was Active. In addition, the remaining at 24 h in [6] came out at 69%. For the same molecule, the “fold change (FC)” value in the data set with Mus musculus was 11. The solubility at 4 h in [12] came to 14 mg/mL (≈ 19.8 mM). Moreover, the figures for the EC50 in the data set with Human alphaherpesvirus 3 [7] and in the data set on Human alphaherpesvirus 3 [10] were 6 nM and 9 nM, respectively.
With `CCCCCc1ccc(-c2cc3cn([C@H]4C[C@H](O)[C@@H](COC(=O)[C@H](Cc5ccccc5)NC(=O)[C@@H]5CCCN5C(=O)[C@@H](N)C(C)C)O4)c(=O)nc3o2)cc1`, the CC50 in data set [3] came to 40000 nM. Further, the MCC in [5] is over 0.5 µM. In addition, the result in data set [11] and in data set [13] was Active. In [6], the remaining at 24 h came out at 52%. The molecule also came in with a solubility at 4 h in data set [12] of 1.1 mg/mL (≈ 1.48 mM). Moreover, the EC50 in the data set on Human alphaherpesvirus 3 [7] was 10 nM; in the data set with Human alphaherpesvirus 3 [10], 13 nM.
Consider `CCCCCc1ccc(-c2cc3cn([C@H]4C[C@H](O)[C@@H](COC(=O)[C@H](C)NC(=O)[C@@H]5CCCN5C(=O)[C@@H](N)C(C)C)O4)c(=O)nc3o2)cc1`, for which the CC50 in [3] was 44000 nM. Further, the MCC in data set [5] was over 0.5 µM. The outcome in data set [11] and in data set [13] was Active. Further, in [6], the remaining at 24 h was found to be 74%. In data set [12], this molecule had a solubility at 4 h of 6.1 mg/mL (≈ 9.16 mM). The EC50 stood at 3 nM with Human alphaherpesvirus 3 [7] and 6 nM in the data set with Human alphaherpesvirus 3 [10].
`CCCCCc1ccc(-c2cc3cn([C@H]4C[C@H](O)[C@@H](COC(=O)[C@@H](NC(=O)[C@@H]5CCCN5C(=O)[C@@H](N)CC(N)=O)C(C)C)O4)c(=O)nc3o2)cc1`: the CC50 in data set [3] was 56000 nM. For the same molecule, the MCC in data set [5] is over 5 µM. The remaining at 24 h in data set [6] was over 95%. In addition, the EC50 in the data set with Human alphaherpesvirus 3 [7] came out at 85 nM; in the data set on Human alphaherpesvirus 3 [10], 42 nM. Also, the solubility at 24 h in [8] was 39 mg/mL (≈ 55 mM). Besides, the result in data set [14] was Active.
As to `CCCCCc1ccc(-c2cc3cn([C@H]4C[C@H](O)[C@@H](COC(=O)[C@@H](NC(=O)[C@@H]5CCCN5C(=O)[C@@H](N)CCCCN)C(C)C)O4)c(=O)nc3o2)cc1`, in data set [3], the CC50 worked out at 29000 nM. In addition, the MCC in data set [5] is over 5 µM. Moreover, in [6], the remaining at 24 h was over 95%. Further, the “fold change (FC)” value with Mus musculus came out at 15. Further, the EC50 in the data set with Human alphaherpesvirus 3 [7] was determined as 22 nM; with Human alphaherpesvirus 3 [10] it was 18 nM. This molecule also displayed a solubility at 24 h in data set [8] of 55 mg/mL (≈ 76.1 mM). Moreover, the result in data set [14] was Active.
As to `CCCCCc1ccc(-c2cc3cn([C@H]4C[C@H](O)[C@@H](COC(=O)[C@@H](NC(=O)[C@@H]5CCCN5C(=O)[C@@H](N)CC(=O)O)C(C)C)O4)c(=O)nc3o2)cc1`, the CC50 in data set [3] came to 52000 nM. Besides, the MCC in data set [5] is over 5 µM. The Activity entry in [11] is reported as “Not Active”; in data set [13] it was “Not Active”; in data set [14] it was “Active”. In addition, the remaining at 24 h in [6] was over 95%. Moreover, the figures for the EC50 in the data set with Human alphaherpesvirus 3 [7] and with Human alphaherpesvirus 3 [10] were 73 nM and 32 nM, respectively. This molecule gave a solubility at 24 h in data set [8] of 15 mg/mL (≈ 21.1 mM).
On to `CCCCCc1ccc(-c2cc3cn([C@H]4C[C@H](O)[C@@H](CO)O4)c(=O)nc3o2)cc1` [CF1743], for which the MCC in data set [5] was over 20 µM. Besides, the solubility at 24 h in [8] stood at 0.018 mg/mL (≈ 0.0452 mM).
